Assays:
[1] = Binding affinity to Enterovirus D68 US/KY/14-18953 2A protease expressed in Escherichia coli BL21(DE3) assessed as inhibition constant using Dabcyl-KIRIVNT/GPGEGGE-Edans as substrate incubated for 2 hrs by FRET assay
Summary of the method: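 Progression-curve kinetics: FRET substrate at 40 μM final in 50 mM Tris pH 7.0, 100 mM NaCl, 2 mM DTT, 10% glycerol with varying inhibitor; reaction started by adding 2Apro to 0.4 μM final. Fluorescence (ex 360/40, em 460/40 nm) read every 71 s for 2 h at 30 °C. Curves fitted by the Morrison equation or an earlier-described equation.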

enterovirus D68 [2] = experiment: Antiviral activity against enterovirus D68 US/MO/14-18947 infected in human RD cells assessed as reduction in virus induced cytopathic effect by neutral red staining based CPE assay; format: functional, organism-based; details: Enterovirus D, US/MO/14-18947, RD
Summary of the method: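 RD cells seeded overnight to ~90% confluency, washed with PBS containing Mg/Ca, infected with virus in DMEM/2% FBS/30 mM MgCl2 for at least 1 h at 33 °C, then compound added. Cells stained with 66 μg/mL neutral red for 2 h; uptake read at 540 nm. EC50 from dose-response fit; mean ± SD of two independent experiments, three repeats each.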

[3] = (§1) Cytotoxicity against human RD cells assessed as reduction in cell viability by neutral red staining based CPE assay; format: toxicity; details: RD cells
Summary of the method: (§2)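 Uninfected RD cells, grown overnight to ~90% confluency, treated with compound under otherwise the same handling as the antiviral assay. Viability by neutral red uptake (66 μg/mL, 2 h, absorbance 540 nm). CC50 from best-fit dose-response curve; mean ± SD of two independent experiments, three repeats each.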

[4] = Inhibition of Enterovirus D68 US/KY/14-18953 2A protease expressed in Escherichia coli BL21(DE3) using Dabcyl-KIRIVNT/GPGEGGE-Edans as substrate incubated for 2 hrs by FRET assay
enterovirus D68 [5] = experiment: Antiviral activity against enterovirus D68 US/MO/14-18947 infected in human RD cells assessed as reduction in virus plaque formation measured after 3 days by neutral red staining assay; format: functional, organism-based; details: Enterovirus D, US/MO/14-18947, RD, 72 h
Summary of the method: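 RD cells infected with virus in DMEM/2% FBS/30 mM MgCl2 for at least 1 h at 33 °C, then given compound under a 1.2% avicel microcrystalline cellulose overlay. Cells stained after 3 days and plaques counted. EC50 from curve fitting; mean ± SD of two repeats.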

enterovirus D68 [6] = experiment: Antiviral activity against enterovirus D68 US/MO/14-18949 infected in human RD cells assessed as reduction in virus induced cytopathic effect by neutral red staining based CPE assay; format: functional, organism-based; details: Enterovirus D, US/MO/14-18949, RD
Summary of the method: (§3)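 RD cells were seeded overnight to about 90% confluency and washed with PBS containing Ca/Mg. They were infected with virus in DMEM with 2% FBS and 30 mM MgCl2 for at least 1 h at 33 °C in 5% CO2, then compound was added. Viability was read by neutral red staining (66 μg/mL, 2 h) at A540. EC50 was taken from dose-response curve fits.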

enterovirus D68 [7] = experiment: Antiviral activity against enterovirus D68 US/IL/14-18952 infected in human RD cells assessed as reduction in virus induced cytopathic effect by neutral red staining based CPE assay; format: functional, organism-based; details: Enterovirus D, US/IL/14-18952, RD; summary of the method: as §3
enterovirus D68 [8] = experiment: Antiviral activity against enterovirus D68 US/IL/14-18956 infected in human RD cells assessed as reduction in virus induced cytopathic effect by neutral red staining based CPE assay; format: functional, organism-based; details: Enterovirus D, US/IL/14-18956, RD; summary of the method: as §3
[9] = Toxicity in BALB/c mouse assessed as mortality at 100 mg/kg, ip administered on day 1 and followed by 200 mg/kg, ip on day 3, 300 mg/kg, ip on day 7, 400 mg/kg, ip on day 12 measured after 16 days of initial dose; format: organism-based; details: in vivo, 384 h, time 16 day
Summary of the method: (§4)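 Three female BALB/c mice of about 19 g each received i.p. doses in corn oil with 10% DMSO, escalating in the same animals. They were given 100 mg/kg first, then 200, 300 and 400 mg/kg on days 1, 3, 7 and 12, with time for elimination between doses. Body weight and general health were monitored throughout the study.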

Cytochrome P450 3A = Cytochrome P450 3A (Homo sapiens, UniProt P08684+P20815+Q9HB55+P24462); experiment: Inhibition of CYP3A (unknown origin); format: ADME, protein assay
enterovirus D68 [10] = experiment: Antiviral activity against enterovirus D68 US/KY/14-18953 infected in human RD cells assessed as reduction in virus induced cytopathic effect by neutral red staining based CPE assay; format: functional, organism-based; details: Enterovirus D, US/KY/14-18953, RD; summary of the method: as §3
Cytochrome P450 2D6 = Cytochrome P450 2D6 (Homo sapiens, UniProt P10635); experiment: Inhibition of CYP2D6 (unknown origin); format: ADME
Cytochrome P450 1A2 = target: T1, Cytochrome P450 1A2 (Homo sapiens, UniProt P05177); experiment: Inhibition of CYP1A2 (unknown origin); format: ADME
T1 sequence (P05177 whole entry): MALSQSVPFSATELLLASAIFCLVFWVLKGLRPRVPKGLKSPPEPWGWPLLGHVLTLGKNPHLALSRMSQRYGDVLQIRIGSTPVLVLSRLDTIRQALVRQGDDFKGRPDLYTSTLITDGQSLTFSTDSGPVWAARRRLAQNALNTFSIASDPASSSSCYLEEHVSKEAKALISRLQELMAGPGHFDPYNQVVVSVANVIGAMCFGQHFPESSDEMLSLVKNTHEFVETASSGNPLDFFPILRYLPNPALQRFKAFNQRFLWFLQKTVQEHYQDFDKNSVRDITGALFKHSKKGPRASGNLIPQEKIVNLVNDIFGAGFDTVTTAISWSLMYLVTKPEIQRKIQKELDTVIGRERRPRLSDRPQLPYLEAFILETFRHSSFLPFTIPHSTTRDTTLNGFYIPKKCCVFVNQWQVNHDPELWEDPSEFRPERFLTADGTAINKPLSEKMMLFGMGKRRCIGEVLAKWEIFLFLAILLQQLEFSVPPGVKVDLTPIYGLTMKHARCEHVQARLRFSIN

Cytochrome P450 2C19 = Cytochrome P450 2C19 (Homo sapiens, UniProt P33261); experiment: Inhibition of CYP2C19 (unknown origin); format: ADME
[11] = Toxicity in BALB/c mouse assessed as survival at 100 mg/kg, ip administered on day 1 and followed by 200 mg/kg, ip on day 3, 300 mg/kg, ip on day 7, 400 mg/kg, ip on day 12 measured after 16 days of initial dose; format: organism-based; details: in vivo, 1000 mg/kg, 384 h, time 16 day; summary of the method: as §4
Cytochrome P450 2C9 = Cytochrome P450 2C9 (Homo sapiens, UniProt P11712); experiment: Inhibition of CYP2C9 (unknown origin); format: ADME
[12] = Toxicity in BALB/c mouse assessed as change in body weight at 100 mg/kg, ip administered on day 1 and followed by 200 mg/kg, ip on day 3, 300 mg/kg, ip on day 7, 400 mg/kg, ip on day 12 measured after 16 days of initial dose; format: organism-based; details: in vivo, 384 h, time 16 day; summary of the method: as §4
RD = experiment: as §1; format: toxicity; details: rd; summary of the method: as §2

Cytochrome P450 2D6, sequence (P10635 whole entry): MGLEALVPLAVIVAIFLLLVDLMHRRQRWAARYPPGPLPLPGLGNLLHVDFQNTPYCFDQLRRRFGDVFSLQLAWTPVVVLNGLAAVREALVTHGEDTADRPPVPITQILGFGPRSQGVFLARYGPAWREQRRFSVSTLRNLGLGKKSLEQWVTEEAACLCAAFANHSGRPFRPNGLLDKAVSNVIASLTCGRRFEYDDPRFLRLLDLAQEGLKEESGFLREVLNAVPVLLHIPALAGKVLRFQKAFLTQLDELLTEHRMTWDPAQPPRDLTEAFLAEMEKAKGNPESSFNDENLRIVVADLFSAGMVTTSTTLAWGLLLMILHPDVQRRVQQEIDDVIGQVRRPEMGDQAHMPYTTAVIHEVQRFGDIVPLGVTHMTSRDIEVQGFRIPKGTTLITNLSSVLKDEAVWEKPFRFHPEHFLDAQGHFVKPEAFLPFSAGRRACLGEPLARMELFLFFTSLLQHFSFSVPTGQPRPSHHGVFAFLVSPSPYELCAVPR
Cytochrome P450 2C19, sequence (P33261 whole entry): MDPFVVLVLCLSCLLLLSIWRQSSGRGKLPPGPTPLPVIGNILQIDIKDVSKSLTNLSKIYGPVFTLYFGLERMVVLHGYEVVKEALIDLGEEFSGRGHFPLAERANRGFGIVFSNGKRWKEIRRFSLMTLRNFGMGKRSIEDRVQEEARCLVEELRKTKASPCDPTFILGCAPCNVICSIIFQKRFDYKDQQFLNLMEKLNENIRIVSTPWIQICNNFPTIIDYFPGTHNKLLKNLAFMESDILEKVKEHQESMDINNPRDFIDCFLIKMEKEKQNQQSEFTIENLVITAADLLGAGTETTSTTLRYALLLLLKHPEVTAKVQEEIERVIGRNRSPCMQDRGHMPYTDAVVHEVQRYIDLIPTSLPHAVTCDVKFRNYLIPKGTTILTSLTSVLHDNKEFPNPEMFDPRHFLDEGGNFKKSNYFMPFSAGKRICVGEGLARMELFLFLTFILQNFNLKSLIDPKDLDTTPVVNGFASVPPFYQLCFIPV
Cytochrome P450 2C9, sequence (P11712 whole entry): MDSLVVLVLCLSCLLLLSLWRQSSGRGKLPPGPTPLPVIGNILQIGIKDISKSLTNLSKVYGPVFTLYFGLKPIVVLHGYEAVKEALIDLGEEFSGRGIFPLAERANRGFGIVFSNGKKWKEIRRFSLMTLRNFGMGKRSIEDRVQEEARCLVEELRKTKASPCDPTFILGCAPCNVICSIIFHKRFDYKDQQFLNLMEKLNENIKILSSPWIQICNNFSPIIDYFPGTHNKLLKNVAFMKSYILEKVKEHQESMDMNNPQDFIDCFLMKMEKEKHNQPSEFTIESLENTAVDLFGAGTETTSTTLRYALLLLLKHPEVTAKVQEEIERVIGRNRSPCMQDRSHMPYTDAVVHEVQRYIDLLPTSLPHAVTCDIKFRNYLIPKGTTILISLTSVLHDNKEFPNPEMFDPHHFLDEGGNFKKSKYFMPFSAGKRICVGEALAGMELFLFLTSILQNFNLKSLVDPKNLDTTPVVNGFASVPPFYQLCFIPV

CC(C)(C)[C@H](NC(=O)CC12CC3CC(CC(C3)C1)C2)C(=O)N1C[C@@H]2CCC[C@@H]2[C@H]1C(=O)N[C@H](C(=O)C(=O)NC1CC1)C1CCCC1
Ki [1]: 112 nM
EC50 (enterovirus D68 [2]): 110 nM
CC50 [3]: > 150000 nM
IC50 [4]: 200 nM
EC50 (enterovirus D68 [5]): 15.9 nM

CC(C)(C)[C@H](NC(=O)CC12CC3CC(CC(C3)C1)C2)C(=O)N1C[C@@H]2CCC[C@@H]2[C@H]1C(=O)N[C@H](C(=O)C(=O)NC1CC1)C1CCCCC1
Ki [1]: 51.4 nM
EC50 (enterovirus D68 [6]): 101 nM
EC50 (enterovirus D68 [2]): 130 nM
EC50 (enterovirus D68 [7]): 269 nM
EC50 (enterovirus D68 [8]): 246 nM
Activity [9]: Non-Toxic
CC50 [3]: > 150000 nM
IC50 (Cytochrome P450 3A): 570 nM
EC50 (enterovirus D68 [10]): 46.7 nM
IC50 (Cytochrome P450 2D6): > 50000 nM
IC50 (Cytochrome P450 1A2): > 50000 nM
IC50 [4]: 90 nM
IC50 (Cytochrome P450 2C19): > 50000 nM
Activity [11]: Non-Toxic
EC50 (enterovirus D68 [5]): 15.9 nM
IC50 (Cytochrome P450 2C9): > 50000 nM
Activity [12]: Non-Toxic

CCC[C@H](NC(=O)[C@@H]1[C@H]2CCC[C@H]2CN1C(=O)[C@@H](NC(=O)[C@@H](NC(=O)c1cnccn1)C1CCCCC1)C(C)(C)C)C(=O)C(=O)NC1CC1
Ki [1]: 824 nM
EC50 (enterovirus D68 [6]): 368 nM
EC50 (enterovirus D68 [2]): 450 nM
EC50 (enterovirus D68 [7]): 828 nM
EC50 (enterovirus D68 [8]): 836 nM
CC50 (RD): 83200 nM
EC50 (enterovirus D68 [10]): 209 nM
IC50 [4]: 180 nM
EC50 (enterovirus D68 [5]): 52.1 nM

CC(C)(C)[C@H](NC(=O)CC12CC3CC(CC(C3)C1)C2)C(=O)N1C[C@@H]2CCC[C@@H]2[C@H]1C(=O)N[C@@H](Cc1ccccc1)C(=O)C(=O)NC1CC1
EC50 (enterovirus D68 [2]): 250 nM
CC50 (RD): 17400 nM
IC50 [4]: 90 nM

— ChEMBL document CHEMBL5370639, “Structure-Based Lead Optimization of Enterovirus D68 2A Protease Inhibitors” (J Med Chem, 2023)
